Data from ChEMBL document CHEMBL1136991, “Novel potent BRAF inhibitors: toward 1 nM compounds through optimization of the central phenyl ring” (J Med Chem, 2009).
Activity calls are given as the source filed them. The rule behind the calls is not given here.

Columns and labels:
[1] = Growth inhibition of human WM266.4 cells expressing BRAF V600E mutant after 5 days by SRB assay; type: functional; details: WM 266-4, 120 h
How it was run: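 WM266.4 human melanoma cells, which are driven by mutant BRAF, were assayed for proliferation by sulforhodamine B (SRB) staining; the value is a GI50.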

[2] = target: T1, Serine/threonine-protein kinase B-raf (Homo sapiens, UniProt P15056, V600E); experiment: Inhibition of BRAF V600E mutant
T1 sequence (P15056 2-766 V600E limits assumed): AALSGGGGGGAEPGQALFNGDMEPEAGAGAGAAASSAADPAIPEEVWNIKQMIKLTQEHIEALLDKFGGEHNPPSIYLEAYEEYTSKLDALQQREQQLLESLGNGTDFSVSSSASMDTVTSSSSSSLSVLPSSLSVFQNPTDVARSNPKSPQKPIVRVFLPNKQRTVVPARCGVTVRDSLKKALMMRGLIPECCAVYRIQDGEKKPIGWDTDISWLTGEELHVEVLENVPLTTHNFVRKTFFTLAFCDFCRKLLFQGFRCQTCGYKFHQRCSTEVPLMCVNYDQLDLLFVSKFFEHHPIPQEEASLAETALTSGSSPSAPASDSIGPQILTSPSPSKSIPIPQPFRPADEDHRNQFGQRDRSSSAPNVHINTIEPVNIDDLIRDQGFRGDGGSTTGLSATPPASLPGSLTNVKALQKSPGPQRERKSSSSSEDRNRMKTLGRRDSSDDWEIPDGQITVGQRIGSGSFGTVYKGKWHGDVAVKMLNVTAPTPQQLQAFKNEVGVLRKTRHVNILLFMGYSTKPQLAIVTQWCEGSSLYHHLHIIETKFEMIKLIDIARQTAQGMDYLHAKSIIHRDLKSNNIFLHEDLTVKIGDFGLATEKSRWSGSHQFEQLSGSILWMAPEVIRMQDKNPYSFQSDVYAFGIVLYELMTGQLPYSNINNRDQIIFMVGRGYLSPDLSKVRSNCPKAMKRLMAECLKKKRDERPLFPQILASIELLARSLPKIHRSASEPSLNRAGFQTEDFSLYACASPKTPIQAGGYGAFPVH
How it was run: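 Purified, isolated V600E BRAF enzyme assayed in vitro; potency reported as IC50.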

[3] = target: T1, Serine/threonine-protein kinase B-raf; experiment: Inhibition of BRAF V600E mutant-mediated ERK phosphorylation in human WM266.4 cells; type: cell-based
How it was run: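 Cellular pathway read-out: ERK phosphorylation (pERK) was measured in WM266.4 melanoma cells and reported as an IC50.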

WM1361 = experiment: Growth inhibition of human WM1361 cells expressing NRAS mutant after 5 days by SRB assay; type: functional, cell-based

IC50 [2] [nM]	IC50 [3] [nM]	SMILES	GI50 [1] [nM]	Activity (WM1361)
5200	31000	Cn1c(=O)[nH]c2nccc(Oc3ccc(NC(=O)c4cccc(OC(F)(F)F)c4)c4ccccc34)c21	12000	
37	1060	Cn1c(=O)[nH]c2nccc(Oc3ccc(NC(=O)Nc4cccc(C(C)(C)C)c4)c4ccccc34)c21	1130	
430	46000	Cn1c(=O)[nH]c2c(Oc3ccc(NC(=O)Nc4cccc(C(C)(C)C)c4)c4ccccc34)ccnc21	> 100000	
47	34000	O=C(Nc1ccc(Oc2ccnc3[nH]c(=O)[nH]c23)c(F)c1)Nc1ccc(Cl)c(C(F)(F)F)c1		
10000	20700	CN(C)c1cc(Oc2ccnc3[nH]c(=O)[nH]c23)ccc1NC(=O)Nc1ccc(Cl)c(C(F)(F)F)c1	5340	
220	> 100000	O=C(Nc1ccc(F)c(F)c1)Nc1ccc(Oc2ccnc3[nH]c(=O)[nH]c23)c2ccccc12	5500	
> 10000	> 100000	O=C(Cc1cccc(OC(F)(F)F)c1)Nc1ccc(Oc2ccnc3[nH]c(=O)[nH]c23)c2ccccc12	3100	
6	1910	O=C(Nc1cccc(C(F)(F)F)c1)Nc1ccc(Oc2ccnc3[nH]c(=O)[nH]c23)c2ccccc12	320	
6500	> 100000	O=C(Nc1ccc(Cl)c(C(F)(F)F)c1)Nc1ccc(Oc2ccnc3[nH]c(=O)[nH]c23)cc1-c1ccccc1	5100	
56	3900	Cc1c(NC(=O)Nc2ccc(Cl)c(C(F)(F)F)c2)ccc(Oc2ccnc3[nH]c(=O)[nH]c23)c1C	2000	
30	559	O=C(Nc1ccc(Cl)c(C(F)(F)F)c1)Nc1ccc(Oc2ccnc3[nH]c(=O)[nH]c23)c2ccccc12	470	
12	3450	O=C(Nc1cccc(C(F)(F)F)c1)Nc1ccc(Oc2ccnc3[nH]c(=O)[nH]c23)cc1F	1610	
156	3140	Cn1c(=O)[nH]c2c(Oc3ccc(NC(=O)Nc4ccc(Cl)c(C(F)(F)F)c4)c4ccccc34)ccnc21	2300	
7	4150	O=C(Nc1cccc(SC(F)(F)F)c1)Nc1ccc(Oc2ccnc3[nH]c(=O)[nH]c23)cc1F	1190	
7	1290	O=C(Nc1ccc(Oc2ccnc3[nH]c(=O)[nH]c23)cc1F)Nc1cc(C(F)(F)F)ccc1F	1150	
37	4720	Cc1cc(Oc2ccnc3[nH]c(=O)[nH]c23)ccc1NC(=O)Nc1ccc(Cl)c(C(F)(F)F)c1	5900	
14	346	O=C(Nc1cc(C(F)(F)F)ccc1N1CCOCC1)Nc1ccc(Oc2ccnc3[nH]c(=O)[nH]c23)c2ccccc12	291	
	2390	O=C(Nc1ccc(Oc2ccnc3[nH]c(=O)[nH]c23)cc1)Nc1ccc(Cl)c(C(F)(F)F)c1	4200	
		CNC(=O)c1cc(Oc2ccc(NC(=O)Nc3ccc(Cl)c(C(F)(F)F)c3)cc2)ccn1		inactive

IC50 [2] [nM]	IC50 [3] [nM]	SMILES	GI50 [1] [nM]	Activity (WM1361)
16	29400	COc1cc(NC(=O)Nc2cccc(C(F)(F)F)c2)ccc1Oc1ccnc2[nH]c(=O)[nH]c12	> 100000	
167	2000	Cn1c(=O)[nH]c2c(Oc3ccc(NC(=O)Nc4cc(C(F)(F)F)ccc4F)c4ccccc34)ccnc21	730	
8	2170	O=C(Nc1ccc(Cl)c(C(F)(F)F)c1)Nc1ccc(Oc2ccnc3[nH]c(=O)[nH]c23)cc1F	1530	
106	> 100000	COc1cc(Oc2ccnc3[nH]c(=O)[nH]c23)ccc1NC(=O)Nc1ccc(Cl)c(C(F)(F)F)c1		
90	11000	CS(=O)(=O)c1cc(Oc2ccnc3[nH]c(=O)[nH]c23)ccc1NC(=O)Nc1ccc(Cl)c(C(F)(F)F)c1	11900	
17	810	Cn1c(=O)[nH]c2nccc(Oc3ccc(NC(=O)Nc4cc(C(F)(F)F)ccc4F)c4ccccc34)c21	490	
25	5500	COc1cc(NC(=O)Nc2ccc(Cl)c(C(F)(F)F)c2)ccc1Oc1ccnc2[nH]c(=O)[nH]c12	6200	
10	600	Cn1c(=O)[nH]c2nccc(Oc3ccc(NC(=O)Nc4cccc(C(F)(F)F)c4)c4ccccc34)c21	810	
22	3580	O=C(Nc1ccc(Cl)c(C(F)(F)F)c1)Nc1ccc(Oc2ccnc3[nH]c(=O)[nH]c23)cc1C(F)(F)F	930	
24	1460	Cn1c(=O)[nH]c2nccc(Oc3ccc(NC(=O)Nc4cccc(SC(F)(F)F)c4)c4ccccc34)c21	1200	
> 10000	> 100000	O=C(Cc1cccc(C(F)(F)F)c1)Nc1ccc(Oc2ccnc3[nH]c(=O)[nH]c23)c2ccccc12		
4600	18400	Cn1c(=O)[nH]c2nccc(Oc3ccc(NC(=O)c4cccc(SC(F)(F)F)c4)c4ccccc34)c21	7600	
10	21000	Cn1c(=O)[nH]c2nccc(Oc3ccc(NC(=O)Nc4ccc(Cl)c(C(F)(F)F)c4)c(F)c3)c21	100000	
23	1330	O=C(Nc1ccc(Cl)c(C(F)(F)F)c1)Nc1ccc(Oc2ccnc3[nH]c(=O)[nH]c23)cc1Cl	2000	
23	770	Cn1c(=O)[nH]c2nccc(Oc3ccc(NC(=O)Nc4ccc(Cl)c(C(F)(F)F)c4)c4ccccc34)c21	1040	
23	59000	Cc1cc(NC(=O)Nc2ccc(Cl)c(C(F)(F)F)c2)ccc1Oc1ccnc2[nH]c(=O)[nH]c12	1790	
37	214	O=C(Nc1cccc(F)c1)Nc1ccc(Oc2ccnc3[nH]c(=O)[nH]c23)c2ccccc12	290	
1	610	CSc1cc(Oc2ccnc3[nH]c(=O)[nH]c23)ccc1NC(=O)Nc1ccc(Cl)c(C(F)(F)F)c1	470	
12	3060	CSc1cc(Oc2ccnc3[nH]c(=O)[nH]c23)ccc1NC(=O)Nc1cc(C(F)(F)F)ccc1F	2600	
